Measurements reported in ChEMBL document CHEMBL3627671, “Novel derivatives of nitro-substituted salicylic acids: Synthesis, antimicrobial activity and cytotoxicity” (Bioorg Med Chem, 2015).
Converted amounts (≈) assume the structure as drawn.

Tests used:
Type in all cases: functional
Mycobacterium kansasii [1] = assay: Antimycobacterial activity against Mycobacterium kansasii 235/80 after 14 days; details: 235/80, 336 h
In short: (§1)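 Šula's semisynthetic medium micromethod at 37 °C, read after 7, 14 and 21 days. The 1.0 McFarland suspension was diluted 10^-4. MIC determined. 6509/96 is a clinical isolate.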

Mycobacterium kansasii [2] = assay: Antimycobacterial activity against Mycobacterium kansasii 235/80 after 21 days; details: 235/80, 504 h; in short: as §1
Mycobacterium avium [3] = assay: Antimycobacterial activity against Mycobacterium avium 330/80 after 21 days; details: 330/80, 504 h
Mycobacterium avium [4] = assay: Antimycobacterial activity against Mycobacterium avium 330/80 after 14 days; details: 330/80, 336 h
Mycobacterium kansasii [5] = assay: Antimycobacterial activity against Mycobacterium kansasii 6509/96 after 14 days; details: 6509/96, 336 h; in short: as §1
[6] = system: Mycobacterium tuberculosis; assay: Antimycobacterial activity against Mycobacterium tuberculosis H37Rv 331/88 after 21 days; details: H37Rv 331/88, 504 h
Mycobacterium kansasii [7] = assay: Antimycobacterial activity against Mycobacterium kansasii 235/80 after 7 days; details: 235/80, 168 h; in short: as §1
Mycobacterium kansasii [8] = assay: Antimycobacterial activity against Mycobacterium kansasii 6509/96 after 7 days; details: 6509/96, 168 h; in short: as §1
Mycobacterium kansasii [9] = assay: Antimycobacterial activity against Mycobacterium kansasii 6509/96 after 21 days; details: 6509/96, 504 h; in short: as §1
[10] = system: Mycobacterium tuberculosis; assay: Antimycobacterial activity against Mycobacterium tuberculosis H37Rv 331/88 after 14 days; details: H37Rv 331/88, 336 h

Structure (SMILES): O=C(Nc1cccc(Br)c1)c1cccc([N+](=O)[O-])c1O
- MIC (Mycobacterium kansasii [1]): 125 µM (≈ 42.1 µg/mL)
- MIC (Mycobacterium kansasii [2]): 125 µM (≈ 42.1 µg/mL)
- MIC (Mycobacterium avium [3]): 250 µM (≈ 84.3 µg/mL)
- MIC (Mycobacterium avium [4]): 250 µM (≈ 84.3 µg/mL)
- MIC (Mycobacterium kansasii [5]): 125 µM (≈ 42.1 µg/mL)
- MIC [6]: 62.5 µM (≈ 21.1 µg/mL)
- MIC (Mycobacterium kansasii [7]): 62.5 µM (≈ 21.1 µg/mL)
- MIC (Mycobacterium kansasii [8]): 125 µM (≈ 42.1 µg/mL)
- MIC (Mycobacterium kansasii [9]): 125 µM (≈ 42.1 µg/mL)
- MIC [10]: 62.5 µM (≈ 21.1 µg/mL)

Structure (SMILES): O=C(Nc1cccc(Cl)c1)c1cccc([N+](=O)[O-])c1O
- MIC (Mycobacterium kansasii [1]): 125 µM (≈ 36.6 µg/mL)
- MIC (Mycobacterium kansasii [2]): 250 µM (≈ 73.2 µg/mL)
- MIC (Mycobacterium avium [3]): 500 µM (≈ 146 µg/mL)
- MIC (Mycobacterium avium [4]): 500 µM (≈ 146 µg/mL)
- MIC (Mycobacterium kansasii [5]): 125 µM (≈ 36.6 µg/mL)
- MIC [6]: 62.5 µM (≈ 18.3 µg/mL)
- MIC (Mycobacterium kansasii [7]): 62.5 µM (≈ 18.3 µg/mL)
- MIC (Mycobacterium kansasii [8]): 125 µM (≈ 36.6 µg/mL)
- MIC (Mycobacterium kansasii [9]): 125 µM (≈ 36.6 µg/mL)
- MIC [10]: 62.5 µM (≈ 18.3 µg/mL)

Structure (SMILES): O=C(Nc1cccc(F)c1)c1cccc([N+](=O)[O-])c1O
- MIC (Mycobacterium kansasii [1]): 125 µM (≈ 34.5 µg/mL)
- MIC (Mycobacterium kansasii [2]): 250 µM (≈ 69.1 µg/mL)
- MIC (Mycobacterium avium [3]): 500 µM (≈ 138 µg/mL)
- MIC (Mycobacterium avium [4]): 500 µM (≈ 138 µg/mL)
- MIC (Mycobacterium kansasii [5]): 250 µM (≈ 69.1 µg/mL)
- MIC [6]: 62.5 µM (≈ 17.3 µg/mL)
- MIC (Mycobacterium kansasii [7]): 62.5 µM (≈ 17.3 µg/mL)
- MIC (Mycobacterium kansasii [8]): 125 µM (≈ 34.5 µg/mL)
- MIC (Mycobacterium kansasii [9]): 250 µM (≈ 69.1 µg/mL)
- MIC [10]: 62.5 µM (≈ 17.3 µg/mL)
